{"source": "paper PMC3204933", "about": "(Free radical biology & medicine, 2011)", "molecules": {"B1": {"name": "unlabeled Nox4 B-loop peptide (amino acids 77 – 106) (peptide, UniProt Q9NPH5-1 77-106, looked up)", "peptide": "RTLLAYLRGSQKVPSRRTRRLLDKSRTFHI"}, "B2": {"name": "Nox2ds (peptide)", "peptide": "CSTRVRRQL-NH2"}}, "key": {"Nox4 (COS-Nox4 cells) [1]": {"tested_on": "Nox4 (COS-Nox4 cells)", "assay": "cells", "settings": "Homo sapiens, read-out: inhibition of Nox4-dependent activity"}, "Nox4 (COS-Nox4 cells) [2]": {"tested_on": "Nox4 (COS-Nox4 cells)", "settings": "DPI 5 μM; untreated COS-Nox4 4818±19, COS-22 2577±6.5"}, "[3]": {"tested_on": "nitric oxide synthase (NOS)", "settings": "ref [41], [47]; cited from earlier work"}, "[4]": {"tested_on": "NADH dehydrogenase (mitochondrial complex I)", "settings": "ref [41], [47]; cited from earlier work"}, "xanthine oxidase [5]": {"tested_on": "xanthine oxidase", "settings": "ref [41], [47]; cited from earlier work"}, "[6]": {"target": "T1, Nox2 oxidase (COS-Nox2 cell lysate) (Homo sapiens, UniProt P14598)", "T1 sequence (P14598 1-390)": "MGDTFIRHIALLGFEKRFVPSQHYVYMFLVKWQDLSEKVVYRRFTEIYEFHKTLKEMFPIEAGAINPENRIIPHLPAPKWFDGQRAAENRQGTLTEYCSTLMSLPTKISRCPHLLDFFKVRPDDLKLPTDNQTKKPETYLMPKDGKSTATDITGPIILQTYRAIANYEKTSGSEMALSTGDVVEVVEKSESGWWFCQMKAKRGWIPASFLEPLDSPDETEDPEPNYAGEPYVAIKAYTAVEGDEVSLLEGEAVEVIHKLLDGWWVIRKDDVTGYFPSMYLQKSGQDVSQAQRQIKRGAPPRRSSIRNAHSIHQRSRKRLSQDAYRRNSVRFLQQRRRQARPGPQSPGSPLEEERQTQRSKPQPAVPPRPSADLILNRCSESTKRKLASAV", "assay": "SOD-inhibitable cytochrome c assay, COS-Nox2 cell-free system", "format": "biochemical", "settings": "for decrease of O2^•− production: L-NAME 100 μM, rotenone 50 μM, febuxostat 100 nM, n = 3"}, "[7]": {"tested_on": "Nox1/NOXO1/NOXA1 (HEK-Nox1 cell-free system)", "assay": "Cytochrome c assay, HEK-Nox1 cell-free system", "format": "biochemical, human", "settings": "10 μM Nox2ds preincubated with NOXO1; LiDS 130 μM", "in_short": "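[…] cells were separately transfected with Nox1, NOXO1 or NOXA1. Lysates were spun at 160000 × g for 60 min at 4 °C to give Nox1 membranes and NOXO1 and NOXA1 cytosols. NOXO1 was preincubated with vehicle or 10 μM peptide for 10 min, then Nox1 membrane and NOXA1 added in turn. LiDS (130 μM) was followed by 180 μM NADPH. Output was the initial linear rate of SOD-inhibitable cytochrome c reduction, nmol/min/10^7 cell equivalents.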"}, "COS-22 cells": {"tested_on": "COS-22 cells", "assay": "L-012 chemiluminescence, intact COS-22 cells", "format": "cell-based", "settings": "n = 3, untreated 8734±158"}, "[8]": {"tested_on": "HEK-Nox1/NOXO1/NOXA1 cells", "assay": "L-012 chemiluminescence, intact HEK-Nox1/NOXO1/NOXA1 cells", "format": "cell-based, human", "settings": "PMA 1 μM"}, "[9]": {"tested_on": "Nox1 oxidase (COS-Nox1/NOXO1/NOXA1 cells)", "assay": "L-012 chemiluminescence, intact COS-Nox1/NOXO1/NOXA1 cells", "format": "cell-based, human", "settings": "n = 3; for L-012 chemiluminescence: untreated 52977±1921"}, "HEK 298 cells": {"tested_on": "HEK 298 cells", "assay": "L-012 chemiluminescence, non-transfected HEK 298 cells", "format": "cell-based", "settings": "PMA 1 μM; n = 4; unstimulated 755±65.3"}, "[10]": {"tested_on": "Nox4 DH domain (GST-fused)", "assay": "Fluorescence polarization competition with FITC-Nox4 B-loop", "format": "binding", "settings": "for competition with Nox4 B-loop for Nox4 DH domain: fluorescence polarization"}, "SH3 domains of p47^phox": {"tested_on": "SH3 domains of p47^phox", "settings": "ref [41], [42]; cited from earlier work"}, "xanthine oxidase [11]": {"tested_on": "xanthine oxidase", "assay": "Xanthine/xanthine oxidase O2^•− generating system, EPR", "format": "biochemical"}, "[12]": {"target": "T2, Nox4 dehydrogenase domain (amino acids 304 – 578) recombinant protein fused to GST (human, UniProt Q9NPH5 304-578)", "T2 sequence (looked up)": "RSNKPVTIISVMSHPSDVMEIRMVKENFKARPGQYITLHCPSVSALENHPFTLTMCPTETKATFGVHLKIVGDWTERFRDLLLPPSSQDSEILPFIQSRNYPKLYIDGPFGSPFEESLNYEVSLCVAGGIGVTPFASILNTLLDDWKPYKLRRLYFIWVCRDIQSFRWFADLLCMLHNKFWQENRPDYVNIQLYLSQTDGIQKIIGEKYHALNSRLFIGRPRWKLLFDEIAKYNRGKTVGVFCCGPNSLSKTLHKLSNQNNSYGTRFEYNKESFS", "assay": "fluorescence polarisation"}}, "note": "Entries after “also recorded” stand apart in the source; their conditions may differ. Where no end group is shown, it is not given here.", "data": [{"molecule": "c1ccc2c(c1)[I+]c1ccccc1-2", "note": "[DPI, diphenyleneiodonium chloride]", "values": [{"measurement": "inhibition at 5 µM", "setting": "Nox4 (COS-Nox4 cells) [1]", "value": 82, "unit": "%"}, {"measurement": "H2O2-generating activity, Amplex Red fluorescence", "setting": "Nox4 (COS-Nox4 cells) [2]", "value": "2977±227", "unit": "RFU"}, {"measurement": "inhibition", "setting": "[3]", "value": "inhibits a multitude of flavin-containing enzymes including nitric oxide synthase (NOS)"}, {"measurement": "inhibition", "setting": "[4]", "value": "inhibits a multitude of flavin-containing enzymes including nitric oxide synthase (NOS), xanthine oxidase, and NADH dehydrogenase (mitochondrial complex I)"}, {"measurement": "inhibition", "setting": "xanthine oxidase [5]", "value": "inhibits a multitude of flavin-containing enzymes including nitric oxide synthase (NOS), xanthine oxidase"}]}, {"molecule": "COC(=O)[C@@H](N)CCCNC(N)=N[N+](=O)[O-]", "note": "[L-NAME, Nω-Nitro-L-arginine methyl ester]", "values": [{"measurement": "decrease of O2^•− production", "setting": "[6]", "value": "did not decrease O2^•− production significantly"}]}, {"molecule": "CCCCCCCCCCCCOS(=O)(=O)[O-].[Li+]", "note": "[LiDS, lithium dodecyl sulfate]", "values": [{"measurement": "effect on O2^•− production in HEK-Nox1 cell-free system", "setting": "[7]", "value": "significantly increased O2^•− production"}, {"measurement": "O2^•− production", "setting": "[6]; LiDS 130 μM, NADPH 180 μM, vehicle 0.40±0.1, p < 0.05", "value": "1.33±0.1 nmol O2^•−/min/10^7 COS-Nox2 lysate-cell equivalents"}]}, {"molecule": "CCCCCCCCCCCCCC(=O)O[C@@H]1[C@@H](C)[C@@]2(O)[C@@H](C=C(CO)C[C@]3(O)C(=O)C(C)=C[C@@H]23)[C@@H]2C(C)(C)[C@]12OC(C)=O", "note": "[PMA, phorbol myristate acetate]", "values": [{"measurement": "L-012 chemiluminescence", "setting": "COS-22 cells; PMA 1 μM", "value": "5903±541", "unit": "RLUs"}, {"measurement": "stimulation of O2^•−", "setting": "[8]; n = 4, p < 0.05", "value": "significantly stimulated O2^•−"}, {"measurement": "L-012 chemiluminescence", "setting": "[8]; n = 4, unstimulated 8560±337, p < 0.05", "value": "12946±199", "unit": "RLUs"}, {"measurement": "L-012 chemiluminescence", "setting": "[9]; PMA 1 μM", "value": "56537±2741", "unit": "RLUs"}, {"measurement": "effect on chemiluminescent signal / O2^•−", "setting": "[9]; SOD 150 U/ml, PMA 1 μM", "value": "did not stimulate O2^•−"}, {"measurement": "L-012 chemiluminescence", "setting": "HEK 298 cells", "value": "912±40.5", "unit": "RLUs"}]}, {"molecule": "Cc1nc(-c2ccc(OCC(C)C)c(C#N)c2)sc1C(=O)O", "note": "[febuxostat, Febuxostat]", "values": [{"measurement": "decrease of O2^•− production", "setting": "[6]", "value": "did not decrease O2^•− production significantly"}]}, {"molecule": "C=C(C)[C@H]1Cc2c(ccc3c2O[C@@H]2COc4cc(OC)c(OC)cc4[C@@H]2C3=O)O1", "note": "[rotenone]", "values": [{"measurement": "decrease of O2^•− production", "setting": "[6]", "value": "did not decrease O2^•− production significantly"}]}, {"molecule": "Nox4 B-loop: unlabeled Nox4 B-loop peptide (amino acids 77 – 106) (RTLLAYLRGSQKVPSRRTRRLLDKSRTFHI)", "values": [{"measurement": "competition with Nox4 B-loop for Nox4 DH domain", "setting": "[10]", "value": "effectively competed off the FITC-Nox4 B-loop in the low micromolar range; also recorded: quite effectively, in the low micromolar range"}]}, {"molecule": "PR-39", "values": [{"measurement": "SH3 binding and association of p47^phox with Nox2", "setting": "SH3 domains of p47^phox", "value": "binds to the SH3 domains of p47^phox, was shown to prevent association of p47^phox with Nox2"}]}, {"molecule": "[NH3]-C-L-R-V-T-R-Q-S-R-[CONH2] [scrmb Nox2ds]", "values": [{"measurement": "CM^• radical intensity", "setting": "xanthine oxidase [11]; 10 μM peptide + X/XO, 10 min, XO/X control 100±2.4, mean ± SEM of 6 experiments", "value": "92.4±1.8", "unit": "%"}, {"measurement": "effect on XO-generated O2^•−", "setting": "xanthine oxidase [11]; 10 μM, 10 min preincubation", "value": "did not alter XO-generated O2^•−"}, {"measurement": "inhibition of O2^•− production", "setting": "[6]; 0.1–10 μM, 5 min preincubation, LiDS 130 μM, NADPH 180 μM, 7–16 experiments", "value": "did not inhibit Nox2-oxidase"}, {"measurement": "competition with Nox4 B-loop", "setting": "[10]; at concentrations below 0.1 mM", "value": "not effective"}, {"measurement": "competition with Nox4 B-loop for Nox4 DH domain", "setting": "[10]", "value": "equal and poor competition with the Nox4 B-loop for binding to the Nox4 DH domain (millimolar concentrations)"}]}, {"molecule": "superoxide dismutase [SOD]", "values": [{"measurement": "L-012 chemiluminescence", "setting": "COS-22 cells; SOD 150 U/ml", "value": "108±16", "unit": "RLUs"}, {"measurement": "radical intensity", "setting": "xanthine oxidase [11]; XO + X in presence of 100 U/ml SOD, 6 experiments", "value": "15.7±0.3", "unit": "%"}, {"measurement": "effect on chemiluminescent signal / O2^•−", "setting": "[9]; SOD 150 U/ml, PMA 1 μM", "value": "abolished the chemiluminescent signal"}, {"measurement": "L-012 chemiluminescence", "setting": "[9]; SOD 150 U/ml", "value": "177±9", "unit": "RLUs"}]}, {"molecule": "B1", "values": [{"measurement": "LogEC50", "setting": "[12]", "value": 3, "unit": "nM"}]}, {"molecule": "B2", "values": [{"measurement": "LogEC50", "setting": "[12]", "value": 5.5, "unit": "nM"}]}]}
